Data as given in paper PMC4210426 (The Journal of General Physiology, 2014).
Values joined by “and” are separate entries in the source; they are usually repeats but may differ in a detail not shown here. Identical values can stand only once. Like-named read-outs stand apart in the source and are kept apart here. Values belong to the molecule of their own block, whether it stands above or below them.

Legend:
BK channels (mSlo1) [1] = target: T1, BK channels (mSlo1) (Mus musculus, UniProt Q08460); type: cell-based
T1 sequence (Q08460 whole entry): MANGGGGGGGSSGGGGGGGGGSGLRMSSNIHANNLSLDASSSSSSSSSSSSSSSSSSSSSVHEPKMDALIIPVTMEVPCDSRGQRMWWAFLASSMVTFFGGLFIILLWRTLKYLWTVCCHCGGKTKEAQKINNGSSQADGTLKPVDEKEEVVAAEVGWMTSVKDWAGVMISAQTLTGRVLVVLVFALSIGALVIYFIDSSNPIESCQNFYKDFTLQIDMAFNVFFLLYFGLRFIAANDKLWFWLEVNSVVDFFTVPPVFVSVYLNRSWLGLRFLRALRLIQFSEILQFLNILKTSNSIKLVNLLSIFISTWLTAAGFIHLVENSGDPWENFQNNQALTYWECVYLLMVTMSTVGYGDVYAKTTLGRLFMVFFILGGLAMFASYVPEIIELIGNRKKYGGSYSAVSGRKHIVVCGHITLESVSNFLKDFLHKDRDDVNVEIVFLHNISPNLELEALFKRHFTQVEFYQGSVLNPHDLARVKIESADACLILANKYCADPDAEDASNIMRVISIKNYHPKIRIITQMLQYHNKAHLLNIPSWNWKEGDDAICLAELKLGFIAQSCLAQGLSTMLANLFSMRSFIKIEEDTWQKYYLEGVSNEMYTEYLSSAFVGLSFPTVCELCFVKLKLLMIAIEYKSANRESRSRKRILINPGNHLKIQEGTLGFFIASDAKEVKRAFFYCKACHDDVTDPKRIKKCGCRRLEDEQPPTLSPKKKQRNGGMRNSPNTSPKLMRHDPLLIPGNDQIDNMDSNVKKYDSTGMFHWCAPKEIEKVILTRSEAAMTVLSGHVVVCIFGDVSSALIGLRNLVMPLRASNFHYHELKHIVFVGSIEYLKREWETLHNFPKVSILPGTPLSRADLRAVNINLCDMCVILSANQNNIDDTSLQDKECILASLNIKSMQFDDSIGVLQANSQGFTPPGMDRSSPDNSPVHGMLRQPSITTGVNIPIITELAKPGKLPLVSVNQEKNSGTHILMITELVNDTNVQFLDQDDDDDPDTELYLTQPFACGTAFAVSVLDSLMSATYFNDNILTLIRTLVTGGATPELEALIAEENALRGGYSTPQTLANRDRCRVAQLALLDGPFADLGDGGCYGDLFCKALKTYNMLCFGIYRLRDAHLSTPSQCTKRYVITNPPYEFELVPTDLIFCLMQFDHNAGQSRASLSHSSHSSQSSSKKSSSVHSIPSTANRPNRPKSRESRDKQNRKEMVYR
How it was run: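 Oocyte inside-out patches at ∼22–25°C. Pipette (mM): 140 K-methanesulfonate, 20 KOH, 10 HEPES, 2 MgCl2, pH 7.0. Cytosolic Ca2+ buffered with 5 mM HEDTA (10 µM) or unbuffered (300 µM). Test compound equilibrated for 4 min at set holding potential/Ca2+ before G-V from brief test steps. Concentration series (at least four) used steps to 160 mV at −70 to 70 mV. Hill and allosteric-scheme fits.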

BK channels (mSlo1) [2] = target: T1, BK channels (mSlo1); assay: NPo measurements at negative potentials in macropatches; type: cell-based
[3] = target: BK channel voltage sensors (mSlo1) (Mus musculus, UniProt Q08460); assay: Gating current measurements in inside-out macropatches; type: cell-based; conditions: with 500 nM paxilline, 0 Ca^2+
BK channel voltage sensors (mSlo1), sequence (Q08460 whole entry): as above
How it was run: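 Inside-out macropatches from oocytes, room temperature (∼22–25°C). Pipette solution (mM): 127 TEA-OH, 125 methanesulfonic acid, 2 MgCl2, 10 HEPES, pH 7.0. Internal solution (mM): 141 NMDG, 135 methanesulfonic acid, 10 HEPES, 5 EGTA, pH 7.0. Voltage commands filtered at 20 kHz. Gating currents filtered at 10 kHz and sampled at 100 kHz. P/5 subtraction of capacitive and leak currents from −80 mV holding.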

BK channels (mSlo1) [4] = target: T1, BK channels (mSlo1); assay: Kinetics of onset of and recovery from paxilline inhibition of BK current; type: cell-based
How it was run: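 Oocyte inside-out patches with fast perfusion, room temperature. BK availability monitored by brief steps to 160 mV. Onset came from wash-in of 100 nM test compound at −80 mV, 300 µM Ca2+, fitted with single exponentials. Block rate was measured over 5–2,000 nM at −80 and −100 mV, with step interval cut to 0.2 s at highest concentrations. Recovery followed a switch in equilibration voltage or washout. Kd was derived from kinetic rates.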

[5] = target: Slo1-A313C channels (unmodified, MTSET-, MTSEA- or MTSES-modified) (Mus musculus, UniProt Q08460, A378C/C495S); assay: Paxilline block of Slo1-A313C currents before and after MTS modification; type: cell-based; conditions: 100 nM paxilline; for fractional block: 0 mV
Slo1-A313C channels (unmodified, MTSET-, MTSEA- or MTSES-modified), sequence (Q08460 whole entry A378C/C495S): as the sequence (Q08460 whole entry) above, with A378C, C495S counted along it

BK channels (Slo1) = BK channels (Slo1) (Mus musculus, UniProt Q08460); assay: Paxilline inhibition of BK current in the presence of bbTBA or 2 M sucrose; type: cell-based
BK channels (Slo1), sequence (Q08460 whole entry): as the sequence (Q08460 whole entry) above

[6] = target: T2, Slo1-C430S-A313C channels (Mus musculus, UniProt Q08460, A378C/C495S); assay: MTSET modification of A313C in closed BK channels, without and with paxilline; type: cell-based; conditions: 500 nM paxilline, −80 mV, 0 Ca^2+
T2 sequence (Q08460 whole entry A378C/C495S): as the sequence (Q08460 whole entry) above, with A378C, C495S counted along it
How it was run: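 Slo1-C430S-A313C channels in oocyte inside-out patches. 1 mM MTSET applied for 120 s at −80 mV holding in 0 Ca2+. Currents recorded with 300 µM Ca2+ before and after modification, with steps up to 200 mV. Separate control G-V sets were collected for modification without and with test compound.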

[7] = cited from earlier work
BK channel G311 mutant = conditions: ref Zhou et al., 2010; cited from earlier work
[8] = system: pH-regulated Slo3 K^+ channel; conditions: cited from earlier work
[9] = target: T2, Slo1-C430S-A313C channels; conditions: 1 mM MTSET, ref Zhou et al., 2011, cited from earlier work
CNG channels = conditions: ref Fodor et al., 1997a,b; cited from earlier work
BK channels [10] = assay: bbTBA block of BK channels; type: cell-based; conditions: assuming a zδ of 0.148 e assigned to the forward rate
BK channels [11] = conditions: at 100 mV; ref Wilkens and Aldrich, 2006; cited from earlier work
[12] = in 100 nM paxilline, 10 µM Ca^2+, holding potential 0 mV
[13] = with 50 nM paxilline, all solutions 10 mM DTT, n = 7 patches

SMILES: CC(C)(O)[C@H]1O[C@H]2CC[C@@]3(C)[C@@](O)(CC[C@H]4Cc5c([nH]c6ccccc56)[C@@]43C)C2=CC1=O [paxilline]
- inhibition of current (BK channels (mSlo1) [1]; 10 nM paxilline, 0 mV, 10 µM Ca^2+ (Po <0.02), 4 min): over half
- inhibition of current (BK channels (mSlo1) [1]; 100 nM paxilline, 0 mV, 10 µM Ca^2+ (Po <0.02), 4 min): essentially complete inhibition
- inhibition of current (BK channels (mSlo1) [1]; 100 nM paxilline, holding potential 80 mV, 300 µM Ca^2+, 1 min of application): almost no inhibition
- IC50 (BK channels (mSlo1) [1]; IC50 (Hill fit), equilibration 0 mV, 300 µM Ca^2+ (Po ∼0.65)): 0.0584 ± 0.0029 µM
- IC50 (BK channels (mSlo1) [1]; IC50 (Hill fit), equilibration 40 mV, 300 µM Ca^2+ (Po ∼0.83)): 0.47 ± 0.0949 µM
- IC50 (BK channels (mSlo1) [1]; IC50 (Hill fit), equilibration 70 mV, 300 µM Ca^2+ (Po ∼0.89)): 5.37 ± 1 µM
- IC50 (BK channels (mSlo1) [1]; IC50 (Hill fit), equilibration −70 mV, 300 µM Ca^2+ (Po ∼0.1)): 0.0117 ± 0.0019 µM
- IC50 (BK channels (mSlo1) [1]; IC50 for paxilline, as maximal Po was approached): ~10 µM
- IC50 (BK channels (mSlo1) [1]; IC50 for paxilline, channels largely closed): ~0.01 µM
- reduction in the C-O equilibrium constant L(0) (BK channels (mSlo1) [1]; binding of one paxilline molecule): > 500 fold
- direct inhibition of the open state (BK channels (mSlo1) [1]; concentrations up to 10 µM): not directly inhibited
- n (BK channels (mSlo1) [1]; fit of Scheme 1 (Eq. 1) to four equilibration conditions): 1.09 ± 0.11
- Vh of G-V curve (BK channels (mSlo1) [1]; [12]): 24.75 ± 0.13 mV
- z of G-V curve (BK channels (mSlo1) [1]; [12]): 0.86 ± 0.01 e
- affinity for closed conformation relative to open conformation (BK channels (mSlo1) [1]; model-dependent analysis (Scheme 1)): > 500 fold and ~500 fold
- difference between closed- and open-state affinity (BK channels (mSlo1) [1]; model-independent analysis of IC50 vs state occupancy, and overall conclusion): ~1,000 fold
- Vh of G-V curve (BK channels (mSlo1) [1]; [13]): 21.21 ± 1.85 mV
- z of G-V curve (BK channels (mSlo1) [1]; [13]): 0.79 ± 0.07 e
- normalized NPo (BK channels (mSlo1) [2]; 100 nM paxilline, −80 mV, 300 µM Ca^2+): < 0.05
- IC50 (BK channels (mSlo1) [2]; IC50 for reduction in normalized NPo, −80 mV, Hill fit with n = 1): 0.0055 ± 0.0011 µM
- inhibition at 0.1 µM (BK channels (mSlo1) [2]; read-out: inhibition of BK current (NPo)): > 95%
- Hill coefficient n (BK channels (mSlo1) [2]; −80 mV, 10 or 300 µM Ca^2+, Hill fit of normalized NPo): 0.85 ± 0.25
- Vh of Qoff [3]: 130.2 ± 9.1 mV
- Vh of Qon [3]: 131.4 ± 2.1 mV
- z of Qoff [3]: 0.56 ± 0.035 e
- z of Qon [3]: 0.54 ± 0.025 e
- Kd (BK channels (mSlo1) [4]): 0.0129 µM
- τon, time constant of onset of inhibition by wash-in (BK channels (mSlo1) [4]; 100 nM paxilline, −80 mV, 300 µM Ca^2+, four patches, mean ± STD): 26.3 ± 6.6 s
- time constant of onset of inhibition after change in equilibration condition (BK channels (mSlo1) [4]; constant 100 nM paxilline, 80 to −80 mV, 300 µM Ca^2+, four patches, mean ± STD): 6.85 ± 1.79 s
- difference in recovery time constant between 20 and 100 nM paxilline (BK channels (mSlo1) [4]; recovery at 0 mV in the constant presence of paxilline, seven patches): 1.6 fold
- rate of inhibition of closed channels (slope of blocking rate vs [paxilline]) (BK channels (mSlo1) [4]; −80 and −100 mV, 300 µM Ca^2+, 5 to 2,000 nM paxilline): 2e+06 M⁻¹ s⁻¹
- mean time constant of recovery (BK channels (mSlo1) [4]; −80 mV): 37.0 s
- fractional block ([5]; MTSEA-modified Slo1-A313C, 10 µM Ca^2+ (Po ∼0.48)): ~0.5
- inhibition relative to unmodified Slo1-A313C ([5]; MTSES-modified Slo1-A313C (Po ∼0.12)): only slightly weaker
- fractional block ([5]; MTSET-modified Slo1-A313C, 10 µM Ca^2+ (Po ∼0.9)): < 0.1
- block of Slo1-A313C current ([5]; unmodified A313C): strong block
- reduction of current (BK channels (Slo1); 100 nM paxilline alone for ∼40 s, 0 mV, 10 µM Ca^2+): ~80%
- reduction of the number of channels blocked by paxilline (BK channels (Slo1); 100 nM paxilline applied together with 100 µM bbTBA, 0 mV, 10 µM Ca^2+): ~50%
- inhibition of BK current (BK channels (Slo1); 100 nM paxilline with 2 M sucrose in the cytosolic solution, 300 µM Ca^2+): only a weak inhibition
- effect on MTSET modification of A313C in closed channels ([6]; 1 mM MTSET for 120 s): no difference in modification with or without paxilline
- inhibition of BK current during MTSET application [6]: completely inhibited
- logP [7]: 3.62
- effect of G311 mutation on paxilline inhibition (BK channel G311 mutant): totally abolishes paxilline inhibition
- sensitivity to paxilline inhibition [8]: resistant

SMILES: C[N+](C)(C)CCSS(C)(=O)=O.[Br-] [MTSET, [2-(trimethylammonium)ethyl] MTS bromide]
- reduction in maximal conductance ([9]; closed BK channels): > 50%
- time constant of modification of A313C of closed BK channels [9]: ~23 s

SMILES: CCCCNc1ccc(C(=O)OCCN(C)C)cc1 [tetracaine]
- affinity for closed channels relative to open channels (CNG channels): ~1,000 fold

- Vh of activation (BK channels (Slo1); with 2 M sucrose, 300 µM Ca^2+, tail currents at −120 mV): −12.8 ± 3.3 mV
SMILES: OC[C@H]1O[C@@](CO)(O[C@H]2O[C@H](CO)[C@@H](O)[C@H](O)[C@H]2O)[C@@H](O)[C@@H]1O [sucrose]

SMILES: CCCC[N+](CCCC)(CCCC)Cc1ccc(C(=O)c2ccccc2)cc1 [bbTBA, N-(4-[benzoyl]benzyl)-N,N,N-tributylammonium]
- 0-voltage forward rate (BK channels [10]): 6.7e+07 M⁻¹ s⁻¹
- forward rate of block (BK channels [11]): 1.2e+08 M⁻¹ s⁻¹
